From ChEMBL document CHEMBL1944580, “Synthesis of novel sulfonamide-1,2,4-triazoles, 1,3,4-thiadiazoles and 1,3,4-oxadiazoles, as potential antibacterial and antifungal agents. Biological evaluation and conformational analysis studies” (2012)
In brackets after ≈: the same amount, converted by molar mass.

Legend:
Staphylococcus aureus [1] = experiment: Antibacterial activity against Staphylococcus aureus ATCC 6538 after 24 hrs by micro dilution method; assay type: functional; settings: ATCC 6538, 24 h
Method in brief: (§1)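 Microdilution MIC in 96-well plates. Bacterial suspensions adjusted in sterile saline to 1.0 × 10^5 CFU/ml, giving 1.0 × 10^4 cfu per well in LB broth. Compounds tested at up to 1 mg/ml. Plates incubated 24 h. MIC taken as the lowest concentration with no visible growth under a binocular microscope. OD at 655 nm was also read against a blank and the positive control. Streptomycin and ampicillin were the positive controls.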

Bacillus cereus [2] = experiment: Antibacterial activity against Bacillus cereus clinical isolate after 24 hrs by micro dilution method; assay type: functional; method in brief: as §1
Micrococcus flavus [3] = experiment: Antibacterial activity against Micrococcus flavus ATCC 10240 after 24 hrs by micro dilution method; assay type: functional; settings: ATCC 10240, 24 h; method in brief: as §1
Listeria monocytogenes [4] = experiment: Antibacterial activity against Listeria monocytogenes NCTC 7973 after 24 hrs by micro dilution method; assay type: functional; settings: NCTC 7973, 24 h; method in brief: as §1
Pseudomonas aeruginosa [5] = experiment: Antibacterial activity against Pseudomonas aeruginosa ATCC 27853 after 24 hrs by micro dilution method; assay type: functional; settings: ATCC 27853, 24 h; method in brief: as §1
Enterobacter cloacae [6] = experiment: Antibacterial activity against Enterobacter cloacae human isolate after 24 hrs by micro dilution method; assay type: functional; method in brief: as §1
Salmonella typhimurium [7] = experiment: Antibacterial activity against Salmonella Typhimurium ATCC 13311 after 24 hrs by micro dilution method; assay type: functional, Salmonella enterica subsp. enterica serovar Typhimurium; settings: Salmonella enterica, ATCC 13311, 24 h; method in brief: as §1
Escherichia coli [8] = experiment: Antibacterial activity against Escherichia coli ATCC 35210 after 24 hrs by micro dilution method; assay type: functional; settings: ATCC 35210, 24 h; method in brief: as §1
Staphylococcus aureus [9] = experiment: Antibacterial activity against Staphylococcus aureus ATCC 6538 treated for 24 hrs followed by sub-cultivated for 72 hrs by micro dilution method; assay type: functional
Method in brief: (§2)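 2 µl from each well was serially subcultured into 100 µl fresh broth per well and incubated a further 72 h. MBC is the lowest concentration with no visible growth, taken as 99.5% killing of the original inoculum. Streptomycin and ampicillin were the positive controls.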

Bacillus cereus [10] = experiment: Antibacterial activity against Bacillus cereus clinical isolate treated for 24 hrs followed by sub-cultivated for 72 hrs by micro dilution method; assay type: functional; method in brief: as §2
Micrococcus flavus [11] = experiment: Antibacterial activity against Micrococcus flavus ATCC 10240 treated for 24 hrs followed by sub-cultivated for 72 hrs by micro dilution method; assay type: functional; method in brief: as §2
Listeria monocytogenes [12] = experiment: Antibacterial activity against Listeria monocytogenes NCTC 7973 treated for 24 hrs followed by sub-cultivated for 72 hrs by micro dilution method; assay type: functional; method in brief: as §2
Pseudomonas aeruginosa [13] = experiment: Antibacterial activity against Pseudomonas aeruginosa ATCC 27853 treated for 24 hrs followed by sub-cultivated for 72 hrs by micro dilution method; assay type: functional; method in brief: as §2
Enterobacter cloacae [14] = experiment: Antibacterial activity against Enterobacter cloacae human isolate treated for 24 hrs followed by sub-cultivated for 72 hrs by micro dilution method; assay type: functional; method in brief: as §2
Salmonella typhimurium [15] = experiment: Antibacterial activity against Salmonella Typhimurium ATCC 13311 treated for 24 hrs followed by sub-cultivated for 72 hrs by micro dilution method; assay type: functional, Salmonella enterica subsp. enterica serovar Typhimurium; settings: Salmonella enterica; method in brief: as §2
Escherichia coli [16] = experiment: Antibacterial activity against Escherichia coli ATCC 35210 treated for 24 hrs followed by sub-cultivated for 72 hrs by micro dilution method; assay type: functional; method in brief: as §2
Talaromyces funiculosus [17] = experiment: Antifungal activity against Penicillium funiculosum ATCC 36839 after 72 hrs by serial dilution method; assay type: functional; settings: ATCC 36839, 72 h
Method in brief: (§3)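 Modified microdilution MIC. Spores were washed from malt agar cultures with sterile 0.85% saline containing 0.1% Tween 80 and adjusted to about 1.0 × 10^5 per 100 µl well in malt broth. Compounds were dissolved in DMSO (1 mg/ml). Plates incubated 72 h at 28 °C. MIC is the lowest concentration with no visible growth under a binocular microscope. Bifonazole and ketoconazole were the references.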

Penicillium ochrochloron [18] = experiment: Antifungal activity against Penicillium ochrochloron ATCC 9112 after 72 hrs by serial dilution method; assay type: functional; settings: ATCC 9112, 72 h; method in brief: as §3
Trichoderma viride [19] = experiment: Antifungal activity against Trichoderma viride IAM 5061 after 72 hrs by serial dilution method; assay type: functional; settings: IAM 5061, 72 h; method in brief: as §3
Aspergillus fumigatus [20] = experiment: Antifungal activity against Aspergillus fumigatus human isolate after 72 hrs by serial dilution method; assay type: functional; method in brief: as §3
Aspergillus niger [21] = experiment: Antifungal activity against Aspergillus niger ATCC 6275 after 72 hrs by serial dilution method; assay type: functional; settings: ATCC 6275, 72 h; method in brief: as §3
Aspergillus flavus [22] = experiment: Antifungal activity against Aspergillus flavus ATCC 9643 after 72 hrs by serial dilution method; assay type: functional; settings: ATCC 9643, 72 h; method in brief: as §3
Aspergillus versicolor [23] = experiment: Antifungal activity against Aspergillus versicolor ATCC 11730 after 72 hrs by serial dilution method; assay type: functional; settings: ATCC 11730, 72 h; method in brief: as §3
Fulvia fulva [24] = experiment: Antifungal activity against Fulvia fulva after 72 hrs by serial dilution method; assay type: functional; method in brief: as §3
Talaromyces funiculosus [25] = experiment: Antifungal activity against Penicillium funiculosum ATCC 36839 treated for 72 hrs followed by sub-cultivated for 5 days by serial dilution method; assay type: functional
Method in brief: (§4)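 MFC obtained after the 72 h, 28 °C malt-broth microdilution (spore inoculum about 1.0 × 10^5 per well, compounds from 1 mg/ml DMSO). 2 µl was serially subcultured into 100 µl broth per well and incubated a further 5 days at 28 °C. MFC is the lowest concentration with no visible growth, taken as 99.5% killing of the original inoculum.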

Penicillium ochrochloron [26] = experiment: Antifungal activity against Penicillium ochrochloron ATCC 9112 treated for 72 hrs followed by sub-cultivated for 5 days by serial dilution method; assay type: functional; method in brief: as §4
Trichoderma viride [27] = experiment: Antifungal activity against Trichoderma viride IAM 5061 treated for 72 hrs followed by sub-cultivated for 5 days by serial dilution method; assay type: functional; method in brief: as §4
Aspergillus fumigatus [28] = experiment: Antifungal activity against Aspergillus fumigatus human isolate treated for 72 hrs followed by sub-cultivated for 5 days by serial dilution method; assay type: functional; method in brief: as §4
Aspergillus niger [29] = experiment: Antifungal activity against Aspergillus niger ATCC 6275 treated for 72 hrs followed by sub-cultivated for 5 days by serial dilution method; assay type: functional; method in brief: as §4
Aspergillus flavus [30] = experiment: Antifungal activity against Aspergillus flavus ATCC 9643 treated for 72 hrs followed by sub-cultivated for 5 days by serial dilution method; assay type: functional; method in brief: as §4
Aspergillus versicolor [31] = experiment: Antifungal activity against Aspergillus versicolor ATCC 11730 treated for 72 hrs followed by sub-cultivated for 5 days by serial dilution method; assay type: functional; method in brief: as §4
Fulvia fulva [32] = experiment: Antifungal activity against Fulvia fulva treated for 72 hrs followed by sub-cultivated for 5 days by serial dilution method; assay type: functional; method in brief: as §4

Compound | MIC (Staphylococcus aureus [1]) [µM] | MIC (Bacillus cereus [2]) [µM] | MIC (Micrococcus flavus [3]) [µM] | MIC (Listeria monocytogenes [4]) [µM] | MIC (Pseudomonas aeruginosa [5]) [µM] | MIC (Enterobacter cloacae [6]) [µM] | MIC (Salmonella typhimurium [7]) [µM] | MIC (Escherichia coli [8]) [µM] | MBC (Staphylococcus aureus [9]) [µM] | MBC (Bacillus cereus [10]) [µM] | MBC (Micrococcus flavus [11]) [µM] | MBC (Listeria monocytogenes [12]) [µM] | MBC (Pseudomonas aeruginosa [13]) [µM] | MBC (Enterobacter cloacae [14]) [µM] | MBC (Salmonella typhimurium [15]) [µM] | MBC (Escherichia coli [16]) [µM] | MIC (Talaromyces funiculosus [17]) [µM] | MIC (Penicillium ochrochloron [18]) [µM] | MIC (Trichoderma viride [19]) [µM] | MIC (Aspergillus fumigatus [20]) [µM] | further results
CNc1nnc(Cc2cc(OC)c(OC)cc2S(=O)(=O)N(C)C)s1 | 270 (≈ 101 µg/mL) | 270 (≈ 101 µg/mL) | 270 (≈ 101 µg/mL) | 270 (≈ 101 µg/mL) | 270 (≈ 101 µg/mL) | 270 (≈ 101 µg/mL) | 270 (≈ 101 µg/mL) | 270 (≈ 101 µg/mL) | 540 (≈ 201 µg/mL) | 270 (≈ 101 µg/mL) | 540 (≈ 201 µg/mL) | 540 (≈ 201 µg/mL) | 270 (≈ 101 µg/mL) | 270 (≈ 101 µg/mL) | 270 (≈ 101 µg/mL) | 270 (≈ 101 µg/mL) | 140 (≈ 52.1 µg/mL) | 140 (≈ 52.1 µg/mL) | 70 (≈ 26.1 µg/mL) | 140 (≈ 52.1 µg/mL) | MIC (Aspergillus niger [21]): 70 µM (≈ 26.1 µg/mL); MIC (Aspergillus flavus [22]): 140 µM (≈ 52.1 µg/mL); MIC (Aspergillus versicolor [23]): 270 µM (≈ 101 µg/mL); MIC (Fulvia fulva [24]): 70 µM (≈ 26.1 µg/mL); MFC (Talaromyces funiculosus [25]): 270 µM (≈ 101 µg/mL); MFC (Penicillium ochrochloron [26]): 270 µM (≈ 101 µg/mL); MFC (Trichoderma viride [27]): 130 µM (≈ 48.4 µg/mL); MFC (Aspergillus fumigatus [28]): 270 µM (≈ 101 µg/mL); MFC (Aspergillus niger [29]): 140 µM (≈ 52.1 µg/mL); MFC (Aspergillus flavus [30]): 270 µM (≈ 101 µg/mL); MFC (Aspergillus versicolor [31]): 540 µM (≈ 201 µg/mL); MFC (Fulvia fulva [32]): 70 µM (≈ 26.1 µg/mL)
CCCn1c(Cc2cc(OC)c(OC)cc2S(=O)(=O)N(C)C)n[nH]c1=S | 500 (≈ 200 µg/mL) | 250 (≈ 100 µg/mL) | 250 (≈ 100 µg/mL) | 250 (≈ 100 µg/mL) | 500 (≈ 200 µg/mL) | 250 (≈ 100 µg/mL) | 500 (≈ 200 µg/mL) | 500 (≈ 200 µg/mL) | 500 (≈ 200 µg/mL) | 500 (≈ 200 µg/mL) | 500 (≈ 200 µg/mL) | 250 (≈ 100 µg/mL) | 500 (≈ 200 µg/mL) | 250 (≈ 100 µg/mL) | 500 (≈ 200 µg/mL) | 500 (≈ 200 µg/mL) | 130 (≈ 52.1 µg/mL) | 130 (≈ 52.1 µg/mL) | 60 (≈ 24 µg/mL) | 130 (≈ 52.1 µg/mL) | MIC (Aspergillus niger [21]): 60 µM (≈ 24 µg/mL); MIC (Aspergillus flavus [22]): 60 µM (≈ 24 µg/mL); MIC (Aspergillus versicolor [23]): 250 µM (≈ 100 µg/mL); MIC (Fulvia fulva [24]): 60 µM (≈ 24 µg/mL); MFC (Talaromyces funiculosus [25]): 250 µM (≈ 100 µg/mL); MFC (Penicillium ochrochloron [26]): 250 µM (≈ 100 µg/mL); MFC (Trichoderma viride [27]): 130 µM (≈ 52.1 µg/mL); MFC (Aspergillus fumigatus [28]): 250 µM (≈ 100 µg/mL); MFC (Aspergillus niger [29]): 130 µM (≈ 52.1 µg/mL); MFC (Aspergillus flavus [30]): 130 µM (≈ 52.1 µg/mL); MFC (Aspergillus versicolor [31]): 500 µM (≈ 200 µg/mL); MFC (Fulvia fulva [32]): 130 µM (≈ 52.1 µg/mL)
CCn1c(Cc2cc(OC)c(OC)cc2S(=O)(=O)N(C)C)n[nH]c1=O | 270 (≈ 100 µg/mL) | 270 (≈ 100 µg/mL) | 400 (≈ 148 µg/mL) | 400 (≈ 148 µg/mL) | 400 (≈ 148 µg/mL) | 540 (≈ 200 µg/mL) | 400 (≈ 148 µg/mL) | 270 (≈ 100 µg/mL) | 540 (≈ 200 µg/mL) | 810 (≈ 300 µg/mL) | 400 (≈ 148 µg/mL) | 540 (≈ 200 µg/mL) | 540 (≈ 200 µg/mL) | 540 (≈ 200 µg/mL) | 540 (≈ 200 µg/mL) | 270 (≈ 100 µg/mL) | 140 (≈ 51.9 µg/mL) | 140 (≈ 51.9 µg/mL) | 140 (≈ 51.9 µg/mL) | 140 (≈ 51.9 µg/mL) | MIC (Aspergillus niger [21]): 270 µM (≈ 100 µg/mL); MIC (Aspergillus flavus [22]): 270 µM (≈ 100 µg/mL); MIC (Aspergillus versicolor [23]): 140 µM (≈ 51.9 µg/mL); MIC (Fulvia fulva [24]): 270 µM (≈ 100 µg/mL); MFC (Talaromyces funiculosus [25]): 270 µM (≈ 100 µg/mL); MFC (Penicillium ochrochloron [26]): 270 µM (≈ 100 µg/mL); MFC (Trichoderma viride [27]): 270 µM (≈ 100 µg/mL); MFC (Aspergillus fumigatus [28]): 270 µM (≈ 100 µg/mL); MFC (Aspergillus niger [29]): 450 µM (≈ 167 µg/mL); MFC (Aspergillus flavus [30]): 450 µM (≈ 167 µg/mL); MFC (Aspergillus versicolor [31]): 450 µM (≈ 167 µg/mL); MFC (Fulvia fulva [32]): 270 µM (≈ 100 µg/mL)
